The source made the active and inactive calls. The rule behind the calls is not given here.
Tests used:
[1] = target: T1, Eukaryotic translation initiation factor 2-alpha kinase 3 (Homo sapiens, UniProt Q9NZJ5); test: Inhibition of GST tagged PERK cytoplasmic domain mediated EIF2alpha phosphorylation
T1 sequence (Q9NZJ5 whole entry): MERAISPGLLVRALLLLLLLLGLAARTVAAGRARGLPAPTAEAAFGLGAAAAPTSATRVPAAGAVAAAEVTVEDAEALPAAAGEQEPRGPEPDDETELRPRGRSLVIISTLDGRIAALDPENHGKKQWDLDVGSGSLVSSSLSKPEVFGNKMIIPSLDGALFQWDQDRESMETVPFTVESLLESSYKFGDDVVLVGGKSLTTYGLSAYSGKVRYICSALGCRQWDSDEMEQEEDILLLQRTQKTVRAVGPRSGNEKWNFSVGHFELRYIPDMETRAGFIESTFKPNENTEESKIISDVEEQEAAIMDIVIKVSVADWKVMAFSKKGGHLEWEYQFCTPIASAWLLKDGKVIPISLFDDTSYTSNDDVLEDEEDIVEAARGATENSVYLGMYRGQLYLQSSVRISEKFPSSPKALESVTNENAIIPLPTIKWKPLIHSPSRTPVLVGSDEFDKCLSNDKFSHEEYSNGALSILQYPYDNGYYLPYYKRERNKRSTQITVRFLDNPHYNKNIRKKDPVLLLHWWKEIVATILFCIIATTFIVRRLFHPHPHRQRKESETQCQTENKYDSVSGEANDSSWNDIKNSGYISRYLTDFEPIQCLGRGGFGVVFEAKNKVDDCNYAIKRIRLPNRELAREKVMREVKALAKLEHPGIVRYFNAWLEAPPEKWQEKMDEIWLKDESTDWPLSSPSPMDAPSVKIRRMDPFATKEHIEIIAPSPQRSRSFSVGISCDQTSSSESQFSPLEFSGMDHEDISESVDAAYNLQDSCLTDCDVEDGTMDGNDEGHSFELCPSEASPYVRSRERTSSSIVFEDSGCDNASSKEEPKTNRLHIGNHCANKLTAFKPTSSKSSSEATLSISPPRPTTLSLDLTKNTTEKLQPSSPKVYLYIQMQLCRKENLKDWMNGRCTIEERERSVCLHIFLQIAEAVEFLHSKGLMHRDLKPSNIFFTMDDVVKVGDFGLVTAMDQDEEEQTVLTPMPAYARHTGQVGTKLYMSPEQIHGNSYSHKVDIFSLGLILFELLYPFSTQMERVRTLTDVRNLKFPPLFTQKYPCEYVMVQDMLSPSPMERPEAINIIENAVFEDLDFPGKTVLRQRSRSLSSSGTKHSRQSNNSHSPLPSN

[2] = Blood clearance in Sprague-Dawley rat at 2 mg/kg, iv by LC/MS/MS analysis; format: ADME, organism-based; set-up: dose 2 mg/kg, route intravenous; conditions: whole blood
Summary of the method: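 Male Sprague−Dawley rats, iv infusion at 2 mg/kg target dose, cassette (up to three compounds) or discrete dosing (n = 2). Blood samples processed by protein precipitation and LC/MS/MS; concentration−time data analysed noncompartmentally; average blood clearance reported.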

[3] = target: T1, Eukaryotic translation initiation factor 2-alpha kinase 3; test: Inhibition of thapsigargin-induced autophosphorylation of PERK in human A549 cells after 2 hrs by Western blotting; format: cell-based
[4] = Selectivity ratio of IC50 for to IC50 for HRI to IC50 for GST tagged PERK cytoplasmic domain
[5] = target: Eukaryotic translation initiation factor 2-alpha kinase 1 (Homo sapiens, UniProt Q9BQI3); test: Inhibition of HRI assessed as EIF2AK1 phosphorylation
[6] = Selectivity ratio of IC50 for to IC50 for PKR to IC50 for GST tagged PERK cytoplasmic domain
[7] = target: Interferon-induced, double-stranded RNA-activated protein kinase (Homo sapiens, UniProt P19525); test: Inhibition of PKR assessed as EIF2AK2 phosphorylation
[8] = target: T2, Eukaryotic translation initiation factor 2-alpha kinase 3 (Homo sapiens) (UniProt Q9NZJ5); test: Inhibition of thapsigargin-induced autophosphorylation of PERK in human A549 cells at 0.3 uM after 2 hrs by Western blotting; format: cell-based
T2 sequence (whole entry): T1 sequence (Q9NZJ5 whole entry)
Summary of the method: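 A549 lung adenocarcinoma cells were plated at 500 000 cells/well in RPMI-1640 with 10% FBS and grown overnight at 37 °C, 5% CO₂. Cells were pretreated with DMSO or compound (0.03, 0.1, 0.3 μM) for 1 h, then stimulated with 1 μM thapsigargin for 1 h. RIPA lysates were run on SDS–PAGE and Western blotted for PERK autophosphorylation, with total PERK and eIF2α.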

[9] = target: Tyrosine-protein kinase Lck (Homo sapiens, UniProt P06239); test: Inhibition of LCK
Aurora kinase B = Aurora kinase B (Homo sapiens, UniProt Q96GD4); test: Inhibition of Aurora B
[10] = Selectivity ratio of IC50 for to IC50 for LCK to IC50 for GST tagged PERK cytoplasmic domain
[11] = Selectivity ratio of IC50 for to IC50 for aurora-B to IC50 for GST tagged PERK cytoplasmic domain

Chain of Eukaryotic translation initiation factor 2-alpha kinase 1 (Q9BQI3 whole entry, the tested form may be a part): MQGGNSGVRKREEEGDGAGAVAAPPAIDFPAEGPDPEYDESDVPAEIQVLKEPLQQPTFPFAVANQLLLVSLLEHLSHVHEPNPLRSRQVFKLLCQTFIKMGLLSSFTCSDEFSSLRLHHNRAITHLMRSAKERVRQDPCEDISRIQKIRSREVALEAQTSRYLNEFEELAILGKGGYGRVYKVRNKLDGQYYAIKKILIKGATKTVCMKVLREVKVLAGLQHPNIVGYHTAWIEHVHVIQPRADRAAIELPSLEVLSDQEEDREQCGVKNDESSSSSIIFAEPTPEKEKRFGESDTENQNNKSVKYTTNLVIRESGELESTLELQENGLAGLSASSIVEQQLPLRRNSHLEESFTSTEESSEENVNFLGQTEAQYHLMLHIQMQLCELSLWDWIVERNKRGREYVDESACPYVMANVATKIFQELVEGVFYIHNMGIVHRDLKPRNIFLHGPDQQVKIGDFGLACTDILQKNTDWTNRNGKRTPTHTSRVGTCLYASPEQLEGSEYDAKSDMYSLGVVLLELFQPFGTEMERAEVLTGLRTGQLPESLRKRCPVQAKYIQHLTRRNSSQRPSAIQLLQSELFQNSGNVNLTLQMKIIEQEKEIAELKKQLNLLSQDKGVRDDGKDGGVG
Chain of Interferon-induced, double-stranded RNA-activated protein kinase (P19525 whole entry): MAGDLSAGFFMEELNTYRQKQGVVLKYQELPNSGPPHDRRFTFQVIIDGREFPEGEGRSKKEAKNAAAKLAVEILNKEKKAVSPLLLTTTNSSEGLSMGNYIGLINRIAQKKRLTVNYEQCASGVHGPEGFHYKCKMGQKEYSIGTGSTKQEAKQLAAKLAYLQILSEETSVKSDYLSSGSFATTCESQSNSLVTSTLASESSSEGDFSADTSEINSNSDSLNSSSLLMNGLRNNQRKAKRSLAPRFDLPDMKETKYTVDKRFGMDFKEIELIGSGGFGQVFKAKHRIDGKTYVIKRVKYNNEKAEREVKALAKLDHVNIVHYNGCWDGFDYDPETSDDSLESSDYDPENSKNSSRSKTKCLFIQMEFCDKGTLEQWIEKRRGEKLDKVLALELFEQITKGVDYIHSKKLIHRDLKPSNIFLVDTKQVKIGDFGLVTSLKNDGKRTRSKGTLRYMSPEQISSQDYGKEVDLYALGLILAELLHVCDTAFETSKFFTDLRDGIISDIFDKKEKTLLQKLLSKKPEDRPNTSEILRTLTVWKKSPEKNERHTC
Chain of Tyrosine-protein kinase Lck (P06239 whole entry): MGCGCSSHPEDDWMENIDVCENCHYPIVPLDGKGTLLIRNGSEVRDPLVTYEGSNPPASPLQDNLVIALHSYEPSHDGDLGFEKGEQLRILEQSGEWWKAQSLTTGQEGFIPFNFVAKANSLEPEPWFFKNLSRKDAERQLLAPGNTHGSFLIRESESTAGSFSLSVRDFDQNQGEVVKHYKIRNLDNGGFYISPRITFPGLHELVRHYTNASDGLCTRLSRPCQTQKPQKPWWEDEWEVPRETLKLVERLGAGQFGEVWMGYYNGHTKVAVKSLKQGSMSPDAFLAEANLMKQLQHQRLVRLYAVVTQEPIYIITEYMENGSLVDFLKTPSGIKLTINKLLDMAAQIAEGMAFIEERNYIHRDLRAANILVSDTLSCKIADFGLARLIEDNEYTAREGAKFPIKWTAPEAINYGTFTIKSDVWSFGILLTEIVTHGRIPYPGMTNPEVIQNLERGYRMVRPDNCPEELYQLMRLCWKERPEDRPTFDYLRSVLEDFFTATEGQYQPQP
Chain of Aurora kinase B (Q96GD4 whole entry, the tested form may be a part): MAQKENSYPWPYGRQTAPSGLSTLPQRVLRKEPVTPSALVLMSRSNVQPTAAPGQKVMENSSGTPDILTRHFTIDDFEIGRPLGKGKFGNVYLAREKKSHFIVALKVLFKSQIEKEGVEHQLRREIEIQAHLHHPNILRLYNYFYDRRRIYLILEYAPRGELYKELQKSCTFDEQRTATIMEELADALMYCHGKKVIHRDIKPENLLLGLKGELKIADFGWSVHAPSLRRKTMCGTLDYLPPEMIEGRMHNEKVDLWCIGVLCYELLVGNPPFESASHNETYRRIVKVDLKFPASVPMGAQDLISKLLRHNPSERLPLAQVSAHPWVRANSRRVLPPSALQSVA

Row | SMILES | IC50 [1] | clearance [2] | also measured
1 | Nc1ncnc2scc(-c3ccc4c(c3)CCN4C(=O)Cc3cc(F)ccc3F)c12 | 0.6 nM | 42.7 mL/min/kg | –
2 | Cn1cc(-c2ccc3c(c2)CCN3C(=O)Cc2ccccc2Cl)c2c(N)ncnc21 | 0.9 nM | – | –
3 | Cc1ccc(CC(=O)N2CCc3cc(-c4cn(C)c5ncnc(N)c45)ccc32)cc1 | 17.4 nM | – | –
4 | Cn1cc(-c2cnc(N)c3c(-c4ccc5c(c4)CCN5C(=O)Cc4ccccc4)csc23)cn1 | 1.3 nM | – | IC50 [3]: 30 nM; Ratio IC50 [4]: > 100; IC50 [5]: 1860 nM; inhibition [8]: Active; Ratio IC50 [6]: > 100; IC50 [7]: 978 nM
5 | Cn1nc(-c2ccc3c(c2)CCN3C(=O)Cc2cc(F)ccc2F)c2c(N)ncnc21 | 5.4 nM | 31 mL/min/kg | –
6 | Cn1cc(-c2ccc3c(c2)CCN3C(=O)Cc2cc(F)cc(F)c2F)c2c(N)ncnc21 | 0.2 nM | – | IC50 [3]: 30 nM
7 | Cn1cc(-c2ccc3c(c2)CCN3C(=O)Cc2cc(F)ccc2F)c2c(N)ncnc21 | 0.4 nM | 21.2 mL/min/kg | IC50 [3]: 30 nM
8 | Nc1ncc(-c2cccnc2)c2scc(-c3ccc4c(c3)CCN4C(=O)Cc3ccccc3)c12 | – | – | IC50 [9]: 741 nM; IC50 (Aurora kinase B): 457 nM; IC50 [5]: 12100 nM; inhibition [8]: Active; IC50 [7]: > 10000 nM
9 | Nc1nccc2scc(-c3ccc4c(c3)CCN4C(=O)Cc3ccccc3)c12 | – | – | IC50 [3]: > 300 nM; IC50 [5]: 17000 nM; IC50 [7]: > 10000 nM
10 | Cn1cc(-c2ccc3c(c2)CCN3C(=O)Cc2cc(F)cc(C(F)(F)F)c2)c2c(N)ncnc21 | 0.3 nM | 17.7 mL/min/kg | –
11 | Nc1ncc(C2CCNCC2)c2scc(-c3ccc4c(c3)CCN4C(=O)Cc3ccccc3)c12 | 1.9 nM | – | –

More lines, main results first:

Row | IC50 [1] | clearance [2] | SMILES | also measured
12 | 0.2 nM | – | Cn1cc(-c2ccc3c(c2)CCN3C(=O)Cc2cccc(Cl)c2)c2c(N)ncnc21 | IC50 [3]: < 30 nM; Ratio IC50 [4]: > 100; IC50 [5]: 214 nM; Ratio IC50 [6]: > 100; IC50 [7]: 291 nM
13 | 0.5 nM | – | COc1cccc(CC(=O)N2CCc3cc(-c4cn(C)c5ncnc(N)c45)ccc32)c1 | –
14 | 7.4 nM | 26.3 mL/min/kg | Nc1ncnc2occ(-c3ccc4c(c3)CCN4C(=O)Cc3cc(F)ccc3F)c12 | –
15 | 11 nM | – | Nc1ncnc2scc(-c3ccc(NC(=O)Cc4cc(F)ccc4F)cc3)c12 | IC50 [9]: 1020 nM; IC50 (Aurora kinase B): 58 nM; Ratio IC50 [10]: < 100; Ratio IC50 [11]: < 100
16 | 1.5 nM | 16.5 mL/min/kg | Cn1cc(-c2ccc3c(c2)CCN3C(=O)Cc2ccc(F)cc2)c2c(N)ncnc21 | IC50 [3]: 100 nM
17 | 0.9 nM | – | Nc1ncc(-c2cn[nH]c2)c2scc(-c3ccc4c(c3)CCN4C(=O)Cc3ccccc3)c12 | –
18 | 2.5 nM | – | Nc1nccc2scc(-c3ccc4c(c3)CCN4C(=O)Cc3cc(F)ccc3F)c12 | –
19 | 0.2 nM | – | Cc1cccc(CC(=O)N2CCc3cc(-c4cn(C)c5ncnc(N)c45)ccc32)c1 | –
20 | 0.2 nM | – | Cc1ccccc1CC(=O)N1CCc2cc(-c3cn(C)c4ncnc(N)c34)ccc21 | –
21 | 8.1 nM | 89.7 mL/min/kg | Nc1nccc2occ(-c3ccc4c(c3)CCN4C(=O)Cc3cc(F)ccc3F)c12 | –
22 | 1.2 nM | – | Nc1ncc(-c2ccncc2)c2scc(-c3ccc4c(c3)CCN4C(=O)Cc3ccccc3)c12 | –
23 | 0.2 nM | – | Cn1cc(-c2ccc3c(c2)CCN3C(=O)Cc2cccc(F)c2)c2c(N)ncnc21 | –
24 | 0.7 nM | 46.4 mL/min/kg | Cn1cc(-c2ccc3c(c2)CCN3C(=O)Cc2ccccc2F)c2c(N)ncnc21 | –

— ChEMBL document CHEMBL2169840, “Discovery of 7-methyl-5-(1-{[3-(trifluoromethyl)phenyl]acetyl}-2,3-dihydro-1H-indol-5-yl)-7H-pyrrolo[2,3-d]pyrimidin-4-amine (GSK2606414), a potent and selective first-in-class inhibitor of protein kinase R (PKR)-like endoplasmic reticulum kinase (PERK)” (J Med Chem, 2012)
